MEKK2 WT-MEK5: raises or lowers MEK5 binding to wildtype human MEKK2 PB1 domain; bead flow cytometry, Alexa488-MEK5 binding to MEKK2 WT; actives lie on both sides; Q9Y2U5; 290,000 compounds, 1.1% hits; binding response (% of control), % at 10 µM; in the data active = binding response below about 67% or above about 130%; inconclusive = no clear call, values can overlap the other calls; inactive = in between
MEKK3 PB1 HTS: raises or lowers MEK5 binding to the human MEKK3 PB1 domain. 290,000 compounds, 1.4% hits. AID 1529. bead-based flow cytometry, Alexa488-MEK5 binding to MEKK3; actives lie on both sides; 0 = blocked by unlabeled MEK5, 100 = vehicle. binding response (% of control), % at 10 µM. Q99759;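 active = binding response more than 3 SD above or below the average of its plate-row segment, actives on both sides; inconclusive = wells at one plate position flagged as instrument error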;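 note: Alexa488 bead fluorescence after subtracting the streptavidin-only scavenger bead signal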
UBC13 inh: human UBC13 polyubiquitination inhibition | P61088 | UBC13 polyubiquitin chain formation, TR-FRET | inhibition, % at 20 µM | 330,000 compounds, 0.47% hits | AID 485273; in the data active = inhibition above about 45%, passing the limit was not always enough; inconclusive = no clear call, values can overlap the other calls
Apaf-1 inh: blocks human Apaf-1 apoptosome activity. reconstituted apoptosome caspase-3 activity, DEVD-Rh110 fluorescence. inhibition, % at 20 µM. 330,000 compounds, 0.71% hits; active = inhibition of at least 40% at 20 µM;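 note: plate controls were DMSO wells for no effect and DEVD-CHO caspase inhibitor wells for full effect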
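detection = Rh110 fluorescence intensity | test system = biochemical Apaf-1 apoptosome reconstitution | also added = cytochrome c and DEVD-Rh110 substrate | schedule = 30 min plus 50 min, RT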
MEKK2 mut-MEK5: signal of MEK5 binding to mutant human MEKK2 PB1 domain; bead flow cytometry, Alexa488-MEK5 binding to MEKK2 mutant; 290,000 compounds, 0.35% hits; AID 1530; percent response, % at 10 µM; in the data active = percent response above about 24%, passing the limit was not always enough
MEKK2wt confirm: raises or lowers MEK5 binding to wildtype human MEKK2, retest; shares compounds with MEKK3 PB1 HTS; bead flow cytometry, Alexa488-MEK5 binding to MEKK2 WT; actives lie on both sides; binding response (% of control), % at 10 µM; 5,900 compounds, 2.4% hits; in the data active = binding response below about 16% or above about 210%; inactive = in between
MEKK2mut-MEK5: signal of MEK5 binding to mutant human MEKK2, retest | shares compounds with MEKK3 PB1 HTS | bead flow cytometry, Alexa488-MEK5 binding to MEKK2 mutant | percent response, % at 10 µM | 5,900 compounds, 2% hits | AID 1893; in the data active = percent response mostly above about 71%, no sharp cut-off; inactive = mostly below about 38%;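 note: higher means compound restores mutant binding toward wildtype level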
MEKK3 confirm: MEKK3-MEK5 PB1 inhibition, single concentration confirmation; 5,900 compounds, 1.8% hits; binding response (% of control), % at 10 µM; bead flow cytometry, Alexa488-MEK5 binding to MEKK3; active compounds read low; shares compounds with MEKK3 PB1 HTS; AID 1894;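 active = binding response below 72% of control, or above a set upper limit, though filed actives all read lower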;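 note: 100% = DMSO only wells and 0% = binding blocked by excess unlabeled MEK5; lower values mean stronger disruption of MEK5 binding to MEKK3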
* = called active by the depositor; i = inactive; ? = inconclusive; / = no result given; ! = not active in a repeat; [ ] = remark or other dose. An excerpt weighted towards active compounds, which were near 2.9% of everything screened.

SMILES | MEKK2 WT-MEK5 | MEKK3 PB1 HTS | UBC13 inh | Apaf-1 inh | MEKK2 mut-MEK5 | others
C=CCN1CC[C@]23c4c5ccc(O)c4OC2C(O)CC[C@@]3(O)[C@H]1C5 (stereo partly specified) | / | / | 9 | -7 | /
CCC(CO)NC(=O)C1C=C2c3cccc4[nH]cc(c34)CC2N(C)C1 (stereo unspecified) | 70 | 61 | 19 | 40 | -20
CN1/C(=C\C=C2C(=O)NC(=O)NC2=O)C(C)(C)c2ccccc21 | 103 | 105 | -133 | 14 | -9
Cc1cc(OC(=O)c2cccs2)c2c3c(c(=O)oc2c1)CCCC3 | 108 | 151* | 12 | 26 | 0 | MEKK2wt confirm=100;MEKK2mut-MEK5=-3;MEKK3 confirm=101
CCCNC(=O)c1c(N)n(Cc2ccco2)c2nc3ccccc3nc12 | 91 | 98 | -34 | 40* | -2
CCCNC(=O)N1[C@H]2CC[C@@H]1C(C(=O)OC)=C(c1ccccc1)C2 | 105 | 106 | 4 | -5 | 5
C[C@]12CC[C@@H](O)CC1=CC(=O)C1C2CC[C@]2(C)C(=O)CCC12 (stereo partly specified) | / | / | -2 | 6 | /
COc1ccc(-c2nn(CCC#N)cc2C(=O)Nc2cccc([N+](=O)[O-])c2)cc1OC | 106 | 107 | 6 | -14 | 4
O=C1NC(=O)N(Cc2ccccc2)C(=O)/C1=C/N1CCCc2ccccc21 | 107 | 140* | -26 | -1 | 0 | MEKK2wt confirm=89;MEKK2mut-MEK5=2;MEKK3 confirm=94
Nc1cncc(C(=O)O)c1 | 90 | 97 | 4 | 41*! | -6
O=C1N(c2cccc(Cl)c2)C(c2cccnc2)N2CCCN12 (stereo unspecified) | 77 | 74*[inhibitor] | -1 | -5 | -11 | MEKK2wt confirm=101;MEKK2mut-MEK5=-1;MEKK3 confirm=103
COc1ccc(N2C(=O)CC(=O)NC2=O)cc1 | 106 | 104 | 6 | 0 | 1
COc1ccc(-c2cc(-c3ccccc3)[n+](C)c(-c3ccccc3)c2)cc1 | 99 | 103 | 10 | 5 | -1
CN1/C(=C\C=Nc2ccccc2)C(C)(C)c2ccccc21 | 0.0*[inhibitor] | 80 | -9 | 7 | 1 | MEKK2wt confirm=104;MEKK2mut-MEK5=4;MEKK3 confirm=100
CN1CC[C@@]2(C)c3cc(O)ccc3N(C)C2O1 (stereo partly specified) | 104 | 98 | -97 | 92* | 2
COC(=O)C1C=C2c3cccc4[nH]cc(c34)CC2N(C)C1 (stereo unspecified) | 68 | 71 | -57 | 56* | -29
CCC(C)N1C(=O)/C(=C\c2ccc(N3CCCCCC3)cc2)C(=O)NC1=S (stereo unspecified) | 64 | 88 | -28 | 4 | 51*
C[n+]1c(-c2ccccc2)cc(CCCCc2cc(-c3ccccc3)[n+](C)c(-c3ccccc3)c2)cc1-c1ccccc1 | 9.0*[inhibitor] | 108 | 33 | 15 | 56*
CCOc1cc(C2C(C#N)=C(N)Oc3c2c(=O)oc2ccccc32)ccc1OC(=O)c1cccs1 (stereo unspecified) | 100 | 129* | -25 | 8 | 0 | MEKK2wt confirm=94;MEKK2mut-MEK5=-1;MEKK3 confirm=102
C/C(=N\N1CCN(C)CC1)c1c(O)[nH]c(=O)[nH]c1=O | 105 | 102 | 8 | -10 | 3
Cc1nn(CC(C)C)c(Cl)c1C(=O)O | 109 | 106 | 16 | -30 | 2
CN(C)CCN(CC1CCCN(Cc2ccccc2F)C1)C(=O)Cc1c(F)cccc1F (stereo unspecified) | 114 | 104 | 7 | -2 | 10
CN1CCCC(C(=O)c2ccc(Cl)cc2)C1 (stereo unspecified) | 93 | 100 | 9 | -4 | -6
CN1CCC(O)(c2cccs2)C(C(=O)c2cccs2)C1 (stereo unspecified) | 98 | 100 | -1 | -11 | 1
CCCCC(=O)N/N=C/c1c(O)n(CC)c(=S)[nH]c1=O | 1.0*[inhibitor] | 2.0*[inhibitor] | -4 | -10 | -1 | MEKK2wt confirm=100;MEKK2mut-MEK5=-1;MEKK3 confirm=103
SMILES | MEKK2 WT-MEK5 | MEKK3 PB1 HTS | UBC13 inh | Apaf-1 inh | MEKK2 mut-MEK5 | others
Nc1ccccc1N=Cc1c(O)n(CCC2=CCCCC2)c(=O)[nH]c1=O | 96 | 104 | 5 | 18 | -2
COC(=O)C1=C(c2c(C)noc2C)C[C@@H]2CC[C@H]1N2C(=O)N1CCCC1 | / | / | 6 | -3 | /
CCOC(=O)c1c(N)n(CCCOC(=O)c2ccco2)c2nc3ccccc3nc12 | 99 | 101 | -16 | 43* | -5
COC(=O)C1=CO[C@H](C)[C@H]2CN3CC[C@@]4(C(=O)Nc5ccccc54)[C@@H]3C[C@H]12 | 102 | 103 | 5 | 8 | 3
O=C1NC(=S)N(c2ccc(F)cc2)C(=O)/C1=C/c1ccco1 | 94 | 98 | ? | 70* | 0
CN1/C(=C\C=C\C2=[N+](C)c3ccc4ccccc4c3C2(C)C)C(C)(C)c2ccccc21 | / | 89 | -156 | 90* | -21
O=C(N/N=C/c1c(O)n(CCC2=CCCCC2)c(=S)[nH]c1=O)c1ccccc1 | 108 | 154* | -18 | 9 | 0 | MEKK2wt confirm=99;MEKK2mut-MEK5=-2;MEKK3 confirm=104
Cc1ccc(O)c(C(=O)c2cc(C(=O)NCCC(C)C)c(=O)n(CCC(C)C)c2)c1 | 104 | 102 | -14 | 26 | 1
CCOC(=O)C1(c2ccccc2)CCN(CCC(=O)Nc2ccc(C(=O)OC)cc2)CC1 | / | / | 10 | 7 | /
COC(=O)C1=C(c2ccc(-c3ccccc3)c(F)c2)C[C@@H]2CC[C@H]1N2C(=O)NCCOc1ccccc1 | / | / | 0 | 26 | /
C=C1C(=O)O[C@@H]2C[C@@H](C)[C@@H]3C4OC4C(=O)[C@@]3(C)[C@@H](O)[C@H]12 (stereo partly specified) | 70 | 69*[inhibitor] | -3 | -4 | 4 | MEKK2wt confirm=97;MEKK2mut-MEK5=-5;MEKK3 confirm=101
Cc1ccccc1NC(=O)NCCN1CC1 | 144* | 95 | 16 | 15 | 23 | MEKK2wt confirm=159;MEKK2mut-MEK5=22;MEKK3 confirm=100
C=CCN1CC[C@@]2(C)c3cc(O)ccc3CC1[C@@H]2C | 110 | 107 | 15 | -7 | 5
C[N+]1(C)[C@@H]2CC[C@H]1CC(OC(=O)[C@@H](CO)c1ccccc1)C2 (stereo partly specified) | 110 | 103 | 2 | 70* | 5
Clc1ccc(C2NCCc3[nH]cnc32)cc1 (stereo unspecified) | 137* | 109 | 3 | -7 | 51* | MEKK2wt confirm=127;MEKK2mut-MEK5=12;MEKK3 confirm=104
COC(=O)C1=CO[C@@H](C)[C@H]2CN3CC[C@]4(C(=O)Nc5ccccc54)[C@@H]3C[C@H]12 | -8.0* | 95 | 7 | -4 | -4
COC(=O)C1=C(c2cccc(C#N)c2)C[C@@H]2CC[C@H]1N2C(=O)NC1CCCCC1 | / | / | -2 | 5 | /
CN1CCN(Cc2nc3ccccc3c(=O)[nH]2)CC1 | 102 | 103 | 6 | -6 | 8
